Results on 46 compounds are retold here after ChEMBL document CHEMBL1129983, “Synthesis and structure-activity relationships of carboxylated chalcones: a novel series of CysLT1 (LTD4) receptor antagonists” (J Med Chem, 1997).

A value given as a limit tells only on which side of the number the result lay.

For one test, the species on record is Cavia porcellus. Description: Inhibition of ovalbumin-induced contraction (10 ng/mL) of guinea pig trachea at 10 uM.
Details: not given
The test is classed as functional. Put shortly:
(§1)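 Ovalbumin-sensitized male Hartley guinea pigs (2 mg ip, ≥2 weeks prior). Tracheal ring strips in Krebs with 3 µM indomethacin, 37 °C, 95% O2/5% CO2, 0.5 g tension, 60 min equilibration. Drug 10 µM preincubated 30 min, then ovalbumin challenge for 20–60 min, followed by 10 µM carbachol. Antigen response expressed as percent of the carbachol contraction.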
Regarding `O=C(O)c1cccc(C(=O)/C=C/c2cccc(/C=C/c3ccc4ccccc4n3)c2)c1O`, the Inhibition stood at 0%.

The compound `O=C(Nc1cccc2c(=O)cc(-c3nnn[nH]3)oc12)c1ccc(OCCCCc2ccccc2)cc1` registered an Inhibition of 80%. Consider `O=C(/C=C/c1ccc(OCc2ccc3ccccc3n2)cc1)c1cc(-c2nn[nH]n2)ccc1O`, for which the Inhibition is listed as 52%.

The target in another test is Cysteinyl leukotriene receptor 1 (Cavia porcellus). Nature of the test: Displacement of [3H]LTD4 from Cysteinyl leukotriene D4 receptor in guinea pig lung membranes.
Details: not given
In turn, `CCOCCn1c(COc2ccc(/C=C/C(=O)c3cc(-c4nn[nH]n4)ccc3O)cc2)nc2ccccc21` registered a Kd of 527 nM. Same read-out and setting: to `O=C(O)c1cc(Cl)cc(C(=O)/C=C/c2ccc(OCc3ccc4ccccc4n3)cc2)c1O` belongs 732 nM. The same measure, in the same setting: next, `O=C(/C=C/c1cccc(OCc2ccc3ccccc3n2)c1)c1cc(-c2nn[nH]n2)ccc1O`: 209 nM; `CCOCCn1c(COc2cccc(/C=C/C(=O)c3cc(-c4nn[nH]n4)ccc3O)c2)nc2ccccc21`: 8850 nM. Same read-out and setting: next, `O=C(O)c1ccc(O)c(C(=O)/C=C/c2ccc(/C=C/c3ccc4ccccc4n3)cc2)c1`: 585 nM; `N#Cc1cc(Cl)cc(C(=O)/C=C/c2cccc(/C=C/c3ccc4ccccc4n3)c2)c1O`: 449 nM. The compound `O=C(O)c1cccc(C(=O)/C=C/c2cccc(/C=C/c3ccc4ccccc4n3)c2)c1O` yielded a Kd of 26 nM. Same read-out and setting: next, `COC(=O)c1ccc(OC)c(C(=O)/C=C/c2ccc(OCc3ccc4ccccc4n3)cc2)c1`: 357 nM; `O=C(O)c1cccc(C(=O)/C=C/c2ccc(/C=C/c3ccc4ccccc4n3)cc2)c1O`: 200 nM; `O=C(O)c1ccc(C(=O)/C=C/c2ccc(OCc3ccc4ccccc4n3)cc2)c(O)c1`: 1210 nM.

For `O=C(O)c1ccc(O)c(C(=O)/C=C/c2ccc3ccccc3n2)c1`, the Kd came to 11100 nM. Consider `O=C(O)c1cc(F)cc(C(=O)/C=C/c2cccc(/C=C/c3ccc4ccccc4n3)c2)c1O`, for which the Kd is reported as 140 nM. On the same count and under the same terms, to `O=C(/C=C/c1cccc(/C=C/c2ccc3ccccc3n2)c1)c1cc(Cl)cc(-c2nn[nH]n2)c1O` belongs 828 nM; to `O=C(/C=C/c1ccc(OCc2nccs2)cc1)c1cc(-c2nn[nH]n2)ccc1O`, 233 nM; to `O=C(/C=C/c1cccc(/C=C/c2ccc3ccccc3n2)c1)c1cc(-c2nn[nH]n2)ccc1O`, 21 nM.

`COc1ccc(C(=O)O)cc1C(=O)/C=C/c1ccc(OCc2ccc3ccccc3n2)cc1` showed a dissociation constant (Kd) of 188 nM. The same measure, in the same setting: next, `O=C(O)c1cc(F)cc(C(=O)/C=C/c2ccc(OCc3ccc4ccccc4n3)cc2)c1O`: 396 nM; `O=C(O)c1cc(Br)cc2c(=O)cc(-c3ccc4ccccc4n3)oc12`: 14800 nM; `CCOCCn1c(COc2cccc(/C=C/C(=O)c3cc(Cl)cc(C(=O)O)c3O)c2)nc2ccccc21`: 10500 nM. Same read-out and setting: to `O=C(O)COc1ccc(O)c(C(=O)/C=C/c2cccc(/C=C/c3ccc4ccccc4n3)c2)c1` belongs 175 nM. The compound `O=C(O)c1cccc(C(=O)/C=C/c2ccc(OCc3ccc4ccccc4n3)cc2)c1O` yielded an equilibrium dissociation constant (Kd) of 307 nM. Still for that read-out and setting: to `O=C(O)c1ccc(C(=O)/C=C/c2cccc(OCc3ccc4ccccc4n3)c2)c(O)c1` belongs 928 nM; to `O=C(O)COc1ccc(C(=O)/C=C/c2cccc(/C=C/c3ccc4ccccc4n3)c2)c(O)c1`, 204 nM; to `CC(C)(C)c1cc(C(=O)O)c(O)c(C(=O)/C=C/c2cccc(/C=C/c3ccc4ccccc4n3)c2)c1`, 208 nM. Still for that read-out and setting: to `O=C(/C=C/c1ccc(OCc2ccc3ccc(Cl)cc3n2)cc1)c1cc(-c2nn[nH]n2)ccc1O` belongs 196 nM; to `O=C(O)c1cc(Br)cc(C(=O)/C=C/c2cccc(OCc3ccc4ccccc4n3)c2)c1O`, 205 nM; to `N#Cc1ccc(O)c(C(=O)/C=C/c2ccc(OCc3ccc4ccccc4n3)cc2)c1`, 4310 nM. `CCOCCn1c(COc2ccc(/C=C/C(=O)c3ccc(C(=O)O)cc3O)cc2)nc2ccccc21` came in with a dissociation constant (Kd) of 62400 nM. Compared with the last compound, the Kd is about 14-fold higher. On the same count and under the same terms, next, `O=C(/C=C/c1cccc(OCc2ccc3ccccc3c2)c1)c1cc(-c2nn[nH]n2)ccc1O`: 19200 nM; `O=C(/C=C/c1ccc(/C=C/c2ccc3ccc(Cl)cc3n2)cc1)c1cc(-c2nn[nH]n2)ccc1O`: 239 nM. On the same count and under the same terms, next, `O=C(O)c1cc(Br)cc(C(=O)/C=C/c2ccc(OCc3ccc4ccccc4n3)cc2)c1O`: 2100 nM.

A further test is filed under the species Cavia porcellus. Description: Inhibition of ovalbumin-induced contraction (10 ng/mL) of guinea pig trachea at 10 uM. The test is classed as functional.
Details: not given
The gist of the method: as §1
Turning to `O=C(/C=C/c1cccc(/C=C/c2ccc3ccccc3n2)c1)c1cc(OCc2nn[nH]n2)ccc1O`, the Inhibition is given as 0%. The same measure, in the same setting: to `CCCc1c(OCC(O)COc2ccc3c(=O)cc(C(=O)O)oc3c2CCC)ccc(C(C)=O)c1O` (stereo not given) [FPL-55712] belongs 38%.

In a further test the target is T1, Cysteinyl leukotriene receptor 1 (Cavia porcellus) (UniProt Q2NNR5).
T1 sequence (whole entry): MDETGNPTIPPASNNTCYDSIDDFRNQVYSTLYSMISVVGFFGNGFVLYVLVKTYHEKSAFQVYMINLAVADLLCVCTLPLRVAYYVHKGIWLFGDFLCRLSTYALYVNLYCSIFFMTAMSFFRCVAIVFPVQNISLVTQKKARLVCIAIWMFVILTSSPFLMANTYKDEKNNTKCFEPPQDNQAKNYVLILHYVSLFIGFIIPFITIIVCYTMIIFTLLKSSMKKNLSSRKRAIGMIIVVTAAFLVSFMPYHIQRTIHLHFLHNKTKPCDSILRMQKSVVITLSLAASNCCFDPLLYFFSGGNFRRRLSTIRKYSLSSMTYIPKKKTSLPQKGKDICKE
Nature of the test: Percent inhibition against Cysteinyl leukotriene D4 receptor in guinea pig lung membranes using [3H]LTD4 4 at 10 e-5 M. As to conditions: Membrane. The test is classed as cell membranes. Put shortly: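 Same [3H]LTD4 (0.2 nM) filtration binding with guinea pig lung membranes, PIPES pH 7.5, 22 °C, 30 min. Percent inhibition = (maximum binding − counts at highest drug concentration) / maximum binding × 100.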
In turn, `O=C(O)c1ccc(O)c(C(=O)/C=C/c2ccc(OCc3ccccc3)cc2)c1` yielded an inhibition of 23%. The same measure, in the same setting: next, `CCCCOc1ccc(C(=O)O)cc1C(=O)/C=C/c1ccc(OCc2ccc3ccccc3n2)cc1`: 42%; `O=C(O)c1ccc(O)c(C(=O)/C=C/c2ccccc2OCc2ccccc2)c1`: 0%; `O=C(O)c1ccc(O)c(C(=O)/C=C/c2ccccc2OCc2ccc3ccccc3n2)c1`: 18%. As to `N#Cc1ccc(O)c(C(=O)/C=C/c2cccc(OCc3ccc4ccccc4n3)c2)c1`, the inhibition was determined as 38%. Same read-out and setting: next, `N#Cc1ccc(C(=O)/C=C/c2ccc(OCc3ccc4ccccc4n3)cc2)cc1`: 9%; `O=C(/C=C/c1ccc(OCc2ccc3ccccc3c2)cc1)c1cc(-c2nn[nH]n2)ccc1O`: 4%. Compound `N#Cc1ccc(C(=O)/C=C/c2cccc(OCc3ccc4ccccc4n3)c2)cc1` showed an inhibition of 7%. On the same count and under the same terms, next, `CCOC(=O)c1ccc(O)c(C(=O)/C=C/c2ccc(OCc3ccc4ccccc4n3)cc2)c1`: 16%.

In a further test the test system is Cavia porcellus. Description: Inhibition of LTD4 induced increase of vascular permeability after injection of 10 ng/site at […] intraperitoneally. The test is classed as functional.
Details: not given
Consider `O=C(Nc1cccc2c(=O)cc(-c3nnn[nH]3)oc12)c1ccc(OCCCCc2ccccc2)cc1`, for which the Inhibition was 100%.

For a further test, the system named is Cavia porcellus. Description: Inhibition of LTD4 induced increase of vascular permeability after injection of 10 ng/site at 10 mg/kg intraperitoneally. The test is classed as functional. As to conditions: ip, route intraperitoneal. Put shortly:
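Male Hartley guinea pigs (~300 g), fasted 24 h with water available, dosed ip at 10 mg/kg in 0.5% carboxymethylcellulose or saline. One hour later Evans blue 50 mg/kg iv, then LTD4 intradermally on the back. Dorsal skin removed 30 min later, dye extracted and quantified. Reported as percent inhibition versus control.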
With `O=C(O)c1cccc(C(=O)/C=C/c2cccc(/C=C/c3ccc4ccccc4n3)c2)c1O`, the inhibition in vivo at 10 mg/kg was less than 10%. Same read-out and setting: to `O=C(O)c1cc(Cl)cc(C(=O)/C=C/c2cccc(/C=C/c3ccc4ccccc4n3)c2)c1O` belongs less than 10%; to `O=C(/C=C/c1ccc(OCc2ccc3ccccc3n2)cc1)c1cc(-c2nn[nH]n2)ccc1O`, 72%.

Another test is filed under the species Cavia porcellus. Nature of the test: Inhibition of LTD4 induced contraction of guinea pig ileum. The test is classed as functional.
Details: not given
Put shortly: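 Male guinea pig ileum segments (2 cm), 20 mL organ bath, Tyrode's with atropine and pyrilamine (10⁻⁶ M each), 29 °C, 95% O2/5% CO2, 1.0 g resting tension, isotonic recording. Compounds in DMSO (10⁻⁵ to 3 × 10⁻⁹ M) preincubated 30 min; indomethacin 10⁻⁶ M added 10 min before 10⁻⁸ M LTD4. IC50 from percent inhibition across concentrations.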
Compound `O=C(/C=C/c1cccc(/C=C/c2ccc3ccccc3n2)c1)c1cc(OCc2nn[nH]n2)ccc1O` returned an IC50 of 23 nM. In other words, the double-digit nanomolar range. Compound `O=C(O)c1cccc(C(=O)/C=C/c2cccc(/C=C/c3ccc4ccccc4n3)c2)c1O` showed an IC50 of 52 nM.

In turn, `O=C(/C=C/c1cccc(/C=C/c2ccc3ccccc3n2)c1)c1cc(-c2nn[nH]n2)ccc1O` registered a half-maximal inhibitory concentration (IC50) of 46 nM. Turning to `O=C(O)c1cc(Cl)cc(C(=O)/C=C/c2cccc(/C=C/c3ccc4ccccc4n3)c2)c1O`, the IC50 is 360 nM.

On to `O=C(/C=C/c1ccc(OCc2ccc3ccccc3n2)cc1)c1cc(-c2nn[nH]n2)ccc1O`, for which the concentration for half-maximal inhibition (IC50) is 240 nM. On the same count and under the same terms, next, `Cn1c(COc2ccc(/C=C/C(=O)c3cc(-c4nn[nH]n4)ccc3O)cc2)nc2ccccc21`: 190 nM.
